From ChEMBL document CHEMBL2424592, “Epothilone D and its 9-Methyl analogues: combinatorial syntheses, conformation, and biological activities” (Eur J Med Chem, 2013)

How the values were obtained:
[1] = system: MCF7; assay: Cytotoxicity against human MCF7 cells after 72 hrs; format: functional, cell-based; settings: MCF7, 72 h
[2] = target: Tubulin (Homo sapiens) (UniProt P68371+Q9H4B7+P0DPH7+P68366+Q13509+Q71U36+P04350+Q3ZCM7+P07437+P68363+Q9BQE3+Q6PEY2+Q13885+Q9BVA1+Q9BUF5); assay: Inhibition of tubulin polymerization (unknown origin) at 5 uM; format: protein-complex assay
In short: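 Tubulin came from fresh animal brain (species not given), homogenized in cold MES buffer and purified through repeated cold (4 °C) and warm 105,000 g centrifugation cycles, then diluted to 2 mg/mL in MES. Cold tubulin was mixed with ATPNa2 (40 mmol/L stock) and compound. Polymerization was followed as OD350 every 3 min at 37 °C for 30 min.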

[3] = Cytotoxicity against human MCF7/ADR cells after 72 hrs; format: functional, cell-based; settings: NCI/ADR-RES

C/C1=C/C[C@@H](/C(C)=C/c2csc(C)n2)OC(=O)C[C@H](O)C(C)(C)C(=O)[C@H](C)[C@@H](O)[C@@H](C)CCC1 [EPOTHILONE D]
IC50 [1]: 0.014 µM | inhibition [2]: 43.3% | IC50 [3]: 0.01 µM

C/C1=C\C[C@@H](/C(C)=C/c2csc(C)n2)OC(=O)C[C@H](O)C(C)(C)C(=O)[C@H](C)[C@@H](O)[C@@H](C)[C@H](C)CC1
IC50 [1]: 7.7 µM | IC50 [3]: 7.3 µM

C/C1=C/C[C@@H](/C(C)=C/c2csc(C)n2)OC(=O)C[C@H](O)C(C)(C)C(=O)[C@H](C)[C@@H](O)[C@@H](C)[C@H](C)CC1
IC50 [1]: 0.99 µM | inhibition [2]: 15.7% | IC50 [3]: 0.51 µM

C/C1=C\C[C@@H](/C(C)=C/c2csc(C)n2)OC(=O)C[C@H](O)C(C)(C)C(=O)[C@H](C)[C@@H](O)[C@@H](C)[C@@H](C)CC1
IC50 [1]: 93.4 µM | IC50 [3]: > 100 µM

C/C1=C/C[C@@H](/C(C)=C/c2csc(C)n2)OC(=O)C[C@H](O)C(C)(C)C(=O)[C@H](C)[C@@H](O)[C@@H](C)[C@@H](C)CC1
IC50 [1]: 35.4 µM | inhibition [2]: 8.5%
